Reference: ChEMBL document CHEMBL3826935, “Synthesis and Pharmacology of (Pyridin-2-yl)methanol Derivatives as Novel and Selective Transient Receptor Potential Vanilloid 3 Antagonists” (J Med Chem, 2016)

What was measured:
[1] = target: T1, Transient receptor potential cation channel subfamily V member 3 (Homo sapiens, UniProt Q8NET8); assay: Antagonist activity at human TRPV3 expressed in recombinant HEK293 cells assessed as inhibition of 2-APB induced currents by patch-clamp electrophysiological assay; format: cell-based
T1 sequence (Q8NET8 whole entry): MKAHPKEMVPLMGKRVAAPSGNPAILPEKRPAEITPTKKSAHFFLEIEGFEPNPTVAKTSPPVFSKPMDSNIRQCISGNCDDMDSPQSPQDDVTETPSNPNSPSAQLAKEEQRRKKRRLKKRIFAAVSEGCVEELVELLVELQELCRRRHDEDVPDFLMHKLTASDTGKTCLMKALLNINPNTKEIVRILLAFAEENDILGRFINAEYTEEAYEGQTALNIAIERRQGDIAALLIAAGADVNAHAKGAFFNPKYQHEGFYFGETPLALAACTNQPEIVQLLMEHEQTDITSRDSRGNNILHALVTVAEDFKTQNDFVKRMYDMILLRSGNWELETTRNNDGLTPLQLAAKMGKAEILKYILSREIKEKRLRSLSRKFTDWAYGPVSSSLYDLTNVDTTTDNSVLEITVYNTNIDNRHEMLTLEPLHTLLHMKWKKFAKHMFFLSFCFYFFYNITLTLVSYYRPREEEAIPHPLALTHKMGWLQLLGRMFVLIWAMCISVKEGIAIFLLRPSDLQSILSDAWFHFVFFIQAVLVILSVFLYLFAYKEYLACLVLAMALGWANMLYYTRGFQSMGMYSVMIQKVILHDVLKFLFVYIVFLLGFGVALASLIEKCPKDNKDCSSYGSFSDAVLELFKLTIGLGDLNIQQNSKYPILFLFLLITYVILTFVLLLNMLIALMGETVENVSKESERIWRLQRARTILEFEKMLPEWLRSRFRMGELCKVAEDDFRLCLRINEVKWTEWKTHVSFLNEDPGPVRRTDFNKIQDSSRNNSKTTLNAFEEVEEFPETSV

[2] = target: Transient receptor potential cation channel subfamily V member 1 (Homo sapiens) (UniProt Q8NER1); assay: Binding affinity to TRPV1 (unknown origin) at 10 uM
Transient receptor potential cation channel subfamily V member 1 (Homo sapiens), sequence (Q8NER1 whole entry): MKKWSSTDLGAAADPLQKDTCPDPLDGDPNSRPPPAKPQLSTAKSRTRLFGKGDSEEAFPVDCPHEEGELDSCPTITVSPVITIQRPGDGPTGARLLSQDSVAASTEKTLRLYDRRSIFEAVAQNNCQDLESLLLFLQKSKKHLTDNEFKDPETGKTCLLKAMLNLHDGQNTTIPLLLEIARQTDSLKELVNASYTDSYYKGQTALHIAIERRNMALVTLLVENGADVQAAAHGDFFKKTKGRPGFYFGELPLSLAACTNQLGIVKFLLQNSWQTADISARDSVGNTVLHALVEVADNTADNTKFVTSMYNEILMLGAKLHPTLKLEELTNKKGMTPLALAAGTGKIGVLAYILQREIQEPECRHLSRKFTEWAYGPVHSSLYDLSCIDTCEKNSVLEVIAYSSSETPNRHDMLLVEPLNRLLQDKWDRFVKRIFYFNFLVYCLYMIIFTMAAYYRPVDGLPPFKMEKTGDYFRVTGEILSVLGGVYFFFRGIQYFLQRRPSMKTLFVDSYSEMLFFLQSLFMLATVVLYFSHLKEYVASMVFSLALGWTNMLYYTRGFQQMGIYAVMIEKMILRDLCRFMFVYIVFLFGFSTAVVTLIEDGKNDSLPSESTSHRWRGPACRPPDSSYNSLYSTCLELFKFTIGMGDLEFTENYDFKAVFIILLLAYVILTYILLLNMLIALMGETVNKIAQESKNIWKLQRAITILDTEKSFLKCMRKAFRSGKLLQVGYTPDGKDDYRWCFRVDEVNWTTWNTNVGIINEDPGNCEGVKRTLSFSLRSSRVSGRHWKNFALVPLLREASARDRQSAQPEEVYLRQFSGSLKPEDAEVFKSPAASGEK
In short: (§1)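 Selectivity screen at 10 µM across CEREP and internal target panels. Readout is percent binding, with 50% as the threshold.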

[3] = target: Sodium channel protein type 9 subunit alpha (Homo sapiens) (UniProt Q15858); assay: Binding affinity to Nav1.7 (unknown origin) at 10 uM; in short: as §1
Sodium channel protein type 9 subunit alpha (Homo sapiens), sequence (Q15858 whole entry, looked up): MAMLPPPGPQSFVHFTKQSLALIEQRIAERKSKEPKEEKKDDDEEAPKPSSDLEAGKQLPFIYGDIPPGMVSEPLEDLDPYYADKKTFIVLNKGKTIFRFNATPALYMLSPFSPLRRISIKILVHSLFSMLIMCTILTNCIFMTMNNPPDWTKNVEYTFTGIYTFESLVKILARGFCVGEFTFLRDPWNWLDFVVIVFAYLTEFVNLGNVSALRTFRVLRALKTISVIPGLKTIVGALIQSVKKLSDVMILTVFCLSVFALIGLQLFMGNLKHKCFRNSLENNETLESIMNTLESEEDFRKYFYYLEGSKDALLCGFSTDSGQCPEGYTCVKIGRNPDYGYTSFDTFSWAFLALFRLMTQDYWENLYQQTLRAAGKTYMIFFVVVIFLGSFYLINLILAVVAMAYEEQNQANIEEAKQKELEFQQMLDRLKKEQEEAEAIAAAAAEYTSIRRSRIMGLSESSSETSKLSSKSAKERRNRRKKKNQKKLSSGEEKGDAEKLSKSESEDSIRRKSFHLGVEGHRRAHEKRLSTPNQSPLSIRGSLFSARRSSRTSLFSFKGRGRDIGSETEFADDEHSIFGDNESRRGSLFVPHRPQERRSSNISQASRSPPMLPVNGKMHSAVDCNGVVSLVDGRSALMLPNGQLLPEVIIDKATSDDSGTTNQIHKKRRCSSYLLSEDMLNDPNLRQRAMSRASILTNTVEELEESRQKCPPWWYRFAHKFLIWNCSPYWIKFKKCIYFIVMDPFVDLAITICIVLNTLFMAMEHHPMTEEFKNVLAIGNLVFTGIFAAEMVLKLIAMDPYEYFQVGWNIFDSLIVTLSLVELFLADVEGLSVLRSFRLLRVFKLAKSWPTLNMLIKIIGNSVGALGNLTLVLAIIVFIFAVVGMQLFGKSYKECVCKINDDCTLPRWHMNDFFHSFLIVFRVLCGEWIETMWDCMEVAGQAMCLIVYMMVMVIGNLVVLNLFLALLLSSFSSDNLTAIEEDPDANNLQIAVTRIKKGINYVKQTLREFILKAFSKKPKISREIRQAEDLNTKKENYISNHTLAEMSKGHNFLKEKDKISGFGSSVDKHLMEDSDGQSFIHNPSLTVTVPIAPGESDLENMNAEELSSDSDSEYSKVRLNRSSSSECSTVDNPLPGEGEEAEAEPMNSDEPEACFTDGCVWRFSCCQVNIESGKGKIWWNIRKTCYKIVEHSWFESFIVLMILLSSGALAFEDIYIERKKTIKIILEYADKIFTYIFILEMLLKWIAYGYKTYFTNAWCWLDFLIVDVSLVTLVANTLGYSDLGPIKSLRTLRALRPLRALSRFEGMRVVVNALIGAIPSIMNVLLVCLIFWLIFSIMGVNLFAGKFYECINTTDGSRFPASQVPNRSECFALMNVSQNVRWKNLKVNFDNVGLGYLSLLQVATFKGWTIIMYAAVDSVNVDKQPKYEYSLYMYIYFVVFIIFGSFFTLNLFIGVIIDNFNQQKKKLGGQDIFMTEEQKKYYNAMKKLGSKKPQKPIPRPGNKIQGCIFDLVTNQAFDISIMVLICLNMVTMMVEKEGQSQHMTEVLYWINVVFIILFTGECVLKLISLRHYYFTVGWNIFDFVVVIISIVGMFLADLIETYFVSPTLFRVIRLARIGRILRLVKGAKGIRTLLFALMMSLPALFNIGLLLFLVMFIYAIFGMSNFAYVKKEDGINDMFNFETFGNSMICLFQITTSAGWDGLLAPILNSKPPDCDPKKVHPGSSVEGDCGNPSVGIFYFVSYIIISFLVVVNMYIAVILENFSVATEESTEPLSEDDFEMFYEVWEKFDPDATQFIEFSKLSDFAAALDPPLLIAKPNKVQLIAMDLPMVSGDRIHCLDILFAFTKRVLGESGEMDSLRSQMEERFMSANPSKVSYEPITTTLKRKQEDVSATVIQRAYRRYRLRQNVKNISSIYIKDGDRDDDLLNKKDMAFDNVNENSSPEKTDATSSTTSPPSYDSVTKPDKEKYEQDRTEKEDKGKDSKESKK

[4] = target: Sodium channel protein type 10 subunit alpha (Homo sapiens) (UniProt Q9Y5Y9); assay: Binding affinity to Nav1.8 (unknown origin) at 10 uM; in short: as §1
[5] = target: Voltage-dependent T-type calcium channel subunit alpha-1H (Homo sapiens) (UniProt O95180); assay: Binding affinity to Cav3.2 (unknown origin) at 10 uM; in short: as §1
[6] = target: Voltage-gated inwardly rectifying potassium channel KCNH2 (Homo sapiens, UniProt Q12809); assay: Binding affinity to human ERG at 10 uM; in short: as §1
Voltage-gated inwardly rectifying potassium channel KCNH2, sequence (Q12809 whole entry): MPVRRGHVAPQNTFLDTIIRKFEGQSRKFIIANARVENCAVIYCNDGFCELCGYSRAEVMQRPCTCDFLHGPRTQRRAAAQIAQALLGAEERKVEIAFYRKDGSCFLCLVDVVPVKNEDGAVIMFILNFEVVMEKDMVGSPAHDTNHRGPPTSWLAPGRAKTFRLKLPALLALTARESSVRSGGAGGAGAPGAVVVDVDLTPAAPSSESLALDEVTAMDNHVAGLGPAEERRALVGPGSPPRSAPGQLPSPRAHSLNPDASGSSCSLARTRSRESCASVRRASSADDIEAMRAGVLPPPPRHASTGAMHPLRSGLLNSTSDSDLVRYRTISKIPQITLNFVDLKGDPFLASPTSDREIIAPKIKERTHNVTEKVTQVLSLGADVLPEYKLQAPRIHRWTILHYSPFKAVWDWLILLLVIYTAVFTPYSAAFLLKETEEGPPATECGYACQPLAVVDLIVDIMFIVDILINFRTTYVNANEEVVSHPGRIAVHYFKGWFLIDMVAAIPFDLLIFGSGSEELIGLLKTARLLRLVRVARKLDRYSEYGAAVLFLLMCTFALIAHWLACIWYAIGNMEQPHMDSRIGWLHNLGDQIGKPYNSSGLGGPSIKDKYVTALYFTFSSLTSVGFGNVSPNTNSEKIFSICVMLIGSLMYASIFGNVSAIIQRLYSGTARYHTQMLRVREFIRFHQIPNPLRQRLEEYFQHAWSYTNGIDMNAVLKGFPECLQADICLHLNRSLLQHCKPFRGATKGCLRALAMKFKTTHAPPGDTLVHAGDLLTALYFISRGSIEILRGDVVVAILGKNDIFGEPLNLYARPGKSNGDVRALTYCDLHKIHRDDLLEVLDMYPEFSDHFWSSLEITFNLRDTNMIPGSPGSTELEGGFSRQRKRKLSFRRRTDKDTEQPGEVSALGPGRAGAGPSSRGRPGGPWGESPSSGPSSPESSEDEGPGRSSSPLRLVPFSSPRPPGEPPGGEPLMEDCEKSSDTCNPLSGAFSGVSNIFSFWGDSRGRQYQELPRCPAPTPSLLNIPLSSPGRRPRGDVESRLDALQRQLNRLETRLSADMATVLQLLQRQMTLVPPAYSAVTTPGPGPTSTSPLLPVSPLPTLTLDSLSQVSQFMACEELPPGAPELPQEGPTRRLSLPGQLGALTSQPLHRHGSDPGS

[7] = Total plasma clearance in rat at 1 mg/kg, iv; format: ADME, organism-based
In short: (§2)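 Rat pharmacokinetics: iv dose 1 mg/kg; po dose 1 or 2 mg/kg depending on compound. AUC taken over 0–8 h. Unbound parameters calculated using plasma free fraction.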

[8] = Volume of distribution at steady state in rat at 1 mg/kg, iv or 2 mg/kg, po; format: ADME, organism-based; conditions: in vivo, read-out: Vdss; in short: as §2
[9] = Oral bioavailability in rat at 2 mg/kg; format: ADME, organism-based; conditions: in vivo; in short: as §2
Rattus norvegicus [10] = assay: Antiallodynic activity in Sprague-Dawley rat reserpine model of central pain assessed as increase in reserpine induced muscle pressure threshold at 10 to 100 mg/kg, po measured at 1 hr post dosing; format: functional, organism-based
Rattus norvegicus [11] = assay: Toxicity in chronic constriction injury Sprague-Dawley rat model of neuropathic pain assessed as overt impairments at 10 to 100 mg/kg, po; format: organism-based; conditions: in vivo
Rattus norvegicus [12] = assay: Toxicity in sciatic nerve ligation Sprague-Dawley rat model of neuropathic pain assessed as behavioral changes at 10 to 100 mg/kg, po; format: organism-based; conditions: in vivo
Rattus norvegicus [13] = assay: Toxicity in Sprague-Dawley rat reserpine model of central pain assessed as overt impairments at 10 to 100 mg/kg, po; format: organism-based; conditions: in vivo
Liver microsome = assay: Unbound intrinsic clearance in human liver microsomes after 5 hrs by LC-MS/MS analysis; format: ADME
In short: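 Microsomal stability run in an automated high-throughput plate format. Intrinsic clearance corrected for nonspecific microsomal binding using measured unbound fraction (fu,mic), reported as unbound Clint in L/h/kg.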

Rattus norvegicus [14] = species on record: Rattus norvegicus; assay: Cardiotoxicity in rat assessed as increase in cardiac contractility at plasma concentration of 4.7 ug/ml; format: toxicity, organism-based

IC50 [1]: 380 nM
Activity [2]: < 50%
Activity [3]: < 50%
Activity [4]: < 50%
Activity [5]: < 50%
clearance [7]: 26.7 mL/min/kg
Vd [8]: 1.4 L/kg
bioavailability [9]: 26%
CL free (Liver microsome): 33 mL/min/kg
Structure (SMILES): C[C@]1(O)C[C@](c2cc(C(F)(F)F)ccn2)([C@H](O)c2ccccn2)C1 (mixture of isomers)
Activity [6]: < 50%
Activity (Rattus norvegicus [10]): Dose-dependent effect
Activity (Rattus norvegicus [11]): Non-toxic
Activity (Rattus norvegicus [12]): Non-toxic
Activity (Rattus norvegicus [13]): Non-toxic
Activity (Rattus norvegicus [14]): Non-toxic
